Experimental data reported in publication PMC6335621 (Chemical Science, 2018).
Values belong to the molecule of their own block, whether it stands above or below them.

How the values were obtained:
[1] = Stability in the solid state and in CDCl3 solution; assay type: physicochemical
HepG2 = assay: In vitro cytotoxicity; assay type: cell-based, human; details: read-out: IC50 HepG2; MTT assay, 72 h incubation
In short: (§1)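 Cell lines: HeLa (cervical epithelial carcinoma), HepG2 (hepatocellular carcinoma), MCF-7 (breast carcinoma), HCT-116 (colorectal carcinoma), and HCC827 and NCI-H460 (non-small cell lung carcinoma).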

HCT116 = assay: In vitro cytotoxicity; assay type: cell-based, human; details: read-out: IC50 HCT116; MTT assay, 72 h incubation
In short: as §1

HCC827 = assay: In vitro cytotoxicity; assay type: cell-based, human; details: read-out: IC50 HCC827; MTT assay, 72 h incubation
In short: as §1

NCI-H460 [2] = assay: In vitro cytotoxicity in the dark; assay type: cell-based, human; details: read-out: IC50 NCI-H460 (dark)
In short: as §1

NCI-H460 [3] = assay: Light-induced cytotoxicity assay; assay type: cell-based, human; details: for PI = IC50(dark)/IC50(light): NCI-H460, phototoxicity index
In short: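 NCI-H460 cells were incubated with test compound, then exposed to visible light at 2.8 mW cm–2 for 1 h. […] Phototoxicity index = IC50(dark)/IC50(light).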

[4] = in CHCl3; cited from earlier work

- Decomposes within ([1]; under ambient conditions): ≤ 1 days
Molecule: [Ir^III(F20tpp)(IMe)Cl] [1c]

- Stable in the solid state and in CDCl3 solution for [1]: 1 week
Molecule: [Ir^III(tmp)(BIMe)Cl] [1b]

- Stable in the solid state and in CDCl3 solution for [1]: 1 week
Molecule: [Ir^III(F20tpp)(BIMe)Cl] [1d]

- Stable in the solid state and in CDCl3 solution for [1]: 1 week
Molecule: [Ir^III(tmp)(IMe)Cl] [1a]

Second part, the molecule before the results:

Molecule: N.N.[Cl][Pt][Cl] [Cisplatin]
- IC50 (HepG2): 6.18 ± 0.82 µM
- IC50 (HCT116): 6.94 ± 0.54 µM
- IC50 (HCC827): 9.61 ± 0.81 µM
- IC50 (NCI-H460 [2]): 3.96 ± 0.48 µM
- PI = IC50(dark)/IC50(light) (NCI-H460 [3]): 0.86
- PI = IC50(dark)/IC50(light) (NCI-H460 [3]; listed as cisplatin): < 1
- IC50 (NCI-H460 [3]; read-out: IC50 NCI-H460 (light), visible light irradiation 2.8 mW cm^–2 for 1 h): 4.61 ± 0.31 µM

Molecule: C1=Cc2nc1c(-c1ccccc1)c1ccc([nH]1)c(-c1ccccc1)c1nc(c(-c3ccccc3)c3ccc([nH]3)c2-c2ccccc2)C=C1 [H2tpp]
- Φso (quantum yield of singlet oxygen production) [4]: 0.55
